Tests used:
Format in all cases: functional, cell-based
[1] = Cytotoxicity against human EC9706 cells after 72 hrs by MTT assay; details: EC9706, 72 h
Procedure, shortened: (§1)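 Cells were grown in RPMI1640 and seeded at 5 × 10^3 cells/well, then left 24 h at 37 °C. Medium was replaced with fresh medium holding a range of compound concentrations, from 10 mM DMSO stocks with final DMSO at most 0.1%. Exposure lasted 72 h. MTT (5 mg/mL) was added for 4 h at 37 °C, formazan was dissolved in DMSO and A570 was read. IC50 came from dose-response curves as mean ± SD of three independent experiments.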

MCF7 = test: Cytotoxicity against human MCF7 cells after 72 hrs by MTT assay; details: MCF7, 72 h; procedure, shortened: as §1
MGC-803 = test: Cytotoxicity against human MGC803 cells after 72 hrs by MTT assay; details: MGC-803, 72 h; procedure, shortened: as §1
SMMC-7721 = test: Cytotoxicity against human SMMC7721 cells after 72 hrs by MTT assay; details: SMMC-7721, 72 h; procedure, shortened: as §1

Compound	IC50 [1] [µM]	IC50 (MCF7) [µM]	IC50 (MGC-803) [µM]	IC50 (SMMC-7721) [µM]
CCCCc1ccc(NC(=O)CSC(=S)N[C@H]2CCOC2=O)cc1	44.2	40.2	20.5	27.3
O=C(CSC(=S)N[C@H]1CCOC1=O)Nc1ccc(C(=O)/C=C/c2ccc(Cl)cc2)cc1	38.9	20.2	6.9	> 128
O=C(CCl)Nc1ccc(C(=O)/C=C/c2cccc(Cl)c2)cc1	5.56	5.34	2.01	7.76
O=C(CCl)Nc1ccc(C(=O)/C=C/c2ccccc2Cl)cc1	6.98	5.26	2.75	11.1
CSC(=S)N[C@H]1CCOC1=O	> 128	> 128	> 128	> 128
O=C(CSC(=S)N[C@H]1CCOC1=O)Nc1ccc(C(=O)/C=C/c2ccccc2)cc1	44.9	44.3	24.8	> 128
CC(=O)c1ccc(NC(=O)CSC(=S)N[C@H]2CCOC2=O)cc1	> 128	> 128	99.4	> 128
Cc1ccc(NC(=O)CSC(=S)N[C@H]2CCOC2=O)cc1	93.9	33.5	44.3	32.7
Cc1cccc(NC(=O)CSC(=S)N[C@H]2CCOC2=O)c1	> 128	63.2	36.6	> 128
CCCCCCCCCC(=O)CC(=O)N[C@H]1CCOC1=O	> 128	37.3	102	> 128
COc1ccc(NC(=O)CSC(=S)N[C@H]2CCOC2=O)cc1	> 128	> 128	62.1	> 128
CCCCCCCCSC(=S)N[C@H]1CCOC1=O	> 128	> 128	> 128	65
O=C(CCl)Nc1ccc(C(=O)/C=C/c2ccc(Br)cc2)cc1	10.1	4.64	6.05	13.3
COc1cccc(/C=C/C(=O)c2ccc(NC(=O)CCl)cc2)c1	5.97	3.02	2.91	10.3
O=C(CSC(=S)N[C@H]1CCOC1=O)Nc1cccc(Cl)c1	107	46.6	21.8	> 128
O=C(CSC(=S)N[C@H]1CCOC1=O)Nc1ccccc1	> 128	> 128	39.7	> 128
O=C(CCl)Nc1ccc(C(=O)/C=C/c2ccc(Cl)cc2)cc1	8.34	4.1	4.96	8.16
O=C(CSC(=S)N[C@H]1CCOC1=O)Nc1ccc(Br)cc1	67.4	66.5		28.3
O=C(CSC(=S)N[C@H]1CCOC1=O)Nc1cccc(C(F)(F)F)c1	79.7	3.13	17.9	> 128
O=C(CCl)Nc1ccc(C(=O)/C=C/c2ccc(F)cc2)cc1	8.6	5.47	4.68	15.1
O=C(CSC(=S)N[C@H]1CCOC1=O)Nc1ccc(C(=O)/C=C/c2cccc(Cl)c2)cc1	32.5	11.6	15.6	39.1
CCCCCCSC(=S)N[C@H]1CCOC1=O	> 128	> 128	> 128	> 128
CCCCCCCCCCCCCCSC(=S)N[C@H]1CCOC1=O	66.2	30.5		56.8

Compound	IC50 [1] [µM]	IC50 (MCF7) [µM]	IC50 (MGC-803) [µM]	IC50 (SMMC-7721) [µM]
O=C(CSC(=S)N[C@H]1CCOC1=O)Nc1ccc(Cl)cc1	> 128	50.3		> 128
Cc1cccc(NC(=O)CSC(=S)N[C@H]2CCOC2=O)c1C	> 128	> 128		42.1
O=C(CSC(=S)N[C@H]1CCOC1=O)Nc1ccc(C(=O)/C=C/c2ccc([N+](=O)[O-])cc2)cc1	> 128	2.67	29.4	> 128
O=C(CCl)Nc1ccc(C(=O)/C=C/c2ccc(F)c(F)c2)cc1	4.63	2.29	3.19	5.96
O=C(CSC(=S)N[C@H]1CCOC1=O)Nc1cccc([N+](=O)[O-])c1	> 128	5.46	58.9	> 128
COc1cc(/C=C/C(=O)c2ccc(NC(=O)CCl)cc2)cc(OC)c1OC	2.73	1.32	1.72	3
CCOC(=O)c1ccc(NC(=O)CSC(=S)N[C@H]2CCOC2=O)cc1	112	60.2	21.7	64.9
O=C(CSC(=S)N[C@H]1CCOC1=O)Nc1ccc(C(=O)/C=C/c2ccc(F)cc2)cc1	46.1	83.7	45.7	> 128
O=C(CSC(=S)N[C@H]1CCOC1=O)Nc1ccc(Cl)cc1Cl	> 128	29.2	48.5	> 128
CCCCSC(=S)N[C@H]1CCOC1=O	> 128	> 128	> 128	> 128
O=C(CCl)Nc1ccc(C(=O)/C=C/c2ccc([N+](=O)[O-])cc2)cc1	3.67	3.91	2.35	9.06
O=C(CSC(=S)N[C@H]1CCOC1=O)Nc1ccccc1Cl	> 128	90.8	31.9	49.9
O=C(CCl)Nc1ccc(C(=O)/C=C/C=C/c2ccccc2)cc1	10.7	4.59	5.97	36.7
O=C(CSC(=S)N[C@H]1CCOC1=O)Nc1ccc(F)cc1	67.1	5.83	37.6	> 128
Cc1ccc(/C=C/C(=O)c2ccc(NC(=O)CCl)cc2)cc1	7.15	9.18	3.6	22.9
O=C(CSC(=S)N[C@H]1CCOC1=O)Nc1ccccc1F	> 128	28.6		> 128
O=C(CSC(=S)N[C@H]1CCOC1=O)Nc1ccc(O)cc1	> 128	> 128	80	> 128
CCCCCCCCCCCCSC(=S)N[C@H]1CCOC1=O	58.3	61.1		50.3
O=c1[nH]cc(F)c(=O)[nH]1 [FLUOROURACIL]	15.7	12.2	10.7	20.4
CCSC(=S)N[C@H]1CCOC1=O	> 128	> 128	> 128	> 128
O=C(CCl)Nc1ccc(C(=O)/C=C/c2ccccc2)cc1	6.37	2.48	6.94	12.6
O=C(CSC(=S)N[C@H]1CCOC1=O)Nc1ccc(C(=O)/C=C/c2ccc(Br)cc2)cc1	91.2	18.7	19.6	18
